TbMetRS inhib: Trypanosoma brucei MetRS inhibition; purified T. brucei MetRS, ATP depletion, Kinase-Glo luminescence; inhibition, % at 11.9 µM; AID 624268; 360,000 tested, 0.4% active;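 active means inhibition above a per-plate cutoff of the control wells' mean inhibition plus 3 SD, cut at about 5.5% in these data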;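 further: 0% = DMSO wells median and 100% = median of wells with control inhibitor compound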
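Test system – parasite MetRS enzyme · Reagent – substrates ATP, L-methionine and bulk Escherichia coli tRNA · Doses – 11.9 µM compound single dose, 0.9% DMSO · Times – 15 min enzyme-compound preincubation, 2 h reaction, 10 min detection, 25 °C · Signal – Kinase-Glo luminescence, ATP depletion format · Controls – DMSO-only wells as low control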
Rce1 inh: blocks yeast Ras-converting enzyme; yeast membranes, quenched prenylated peptide cleavage fluorescence; AID 2563; Q03530; calls only; 290,000 tested, 0.27% active;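 active means fall in fluorescence gain of 50% or more versus controls, with final raw signal at or below 3038400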;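 further: plate controls were neutral control wells for no effect and wells lacking membranes for full effect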
Target sequence (Q03530 whole entry, looked up): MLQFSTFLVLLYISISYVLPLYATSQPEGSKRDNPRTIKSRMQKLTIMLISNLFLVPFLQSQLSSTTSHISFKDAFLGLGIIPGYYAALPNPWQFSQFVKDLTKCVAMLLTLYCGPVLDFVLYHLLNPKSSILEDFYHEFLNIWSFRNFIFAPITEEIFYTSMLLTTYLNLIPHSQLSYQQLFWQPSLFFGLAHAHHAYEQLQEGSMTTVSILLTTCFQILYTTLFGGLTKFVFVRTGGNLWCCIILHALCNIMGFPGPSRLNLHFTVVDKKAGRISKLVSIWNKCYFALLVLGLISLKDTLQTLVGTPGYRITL
HCV core dimer: blocks dimerization of HCV core protein. inhibition, % at 5 µM. 300,000 tested, 0.33% active. AID 1899. TR-FRET GST/Flag-core106 dimerization, 1536-well;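 active means inhibition above the mean of all tested compounds plus 3 SD, set per screening campaign, cut at about 45% in these data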
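Material: GST/Flag-tagged HCV core106 proteins. Incubation: 4 h, 22.5 °C incubation. Read-out basis: inhibition (%) from 671 over 617 nm ratio. Measured by: TR-FRET, excitation 340 nm, emission 617 and 671 nm.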
NadD inh: inhibitors of Staphylococcus aureus NadD. purified NadD enzyme, colorimetric absorbance read-out. 360,000 tested, 0.78% active. AID 602399. inhibition, % at 20 µM; in the data active means inhibition above about 26%
DSG3 Ab inh: blocks pemphigus antibody binding to human desmoglein-3 | 310,000 tested, 0.48% active | AID 588358 | P32926 | binding (percent of control), % at 10 µM | DSG3-coupled beads, scFv-anti-DSG3-GFP binding, flow cytometry; stronger effect = lower value;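 active means binding more than 3 SD below its plate's average and above zero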;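 further: hits lower antibody fragment binding to DSG3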
* marks the source's active call; other numbers are inactive results. An excerpt weighted towards active compounds, which were near 1.9% of everything screened.

For Cc1ccc(-c2nc(SCC(=O)N(C)C3CCS(=O)(=O)C3)[nH]c2-c2ccc(C)cc2)cc1 (configuration not stated) the results were TbMetRS inhib 0.1, Rce1 inh active, HCV core dimer -1.2, NadD inh -10.2 and DSG3 Ab inh 106.0.
Cc1ccc(-c2cnc(C(O)c3ccc(Cl)c(F)c3)[nH]2)cc1 (configuration not stated) was read as TbMetRS inhib 1.0 and NadD inh -0.8.
Screening CN1C(=O)/C(=C2\SC(=S)N(CCCCCC(=O)O)C2=O)c2ccccc21 returned TbMetRS inhib 0.1, Rce1 inh inactive, HCV core dimer 2.2, NadD inh 6.7 and DSG3 Ab inh 45.4*.
CCN(CC)S(=O)(=O)c1ccc(N2CCOCC2)c(NC(=O)c2c3c(nc4ccccc24)CCC3)c1 was read as TbMetRS inhib -0.3, Rce1 inh inactive, HCV core dimer 76.6*, NadD inh 16.6 and DSG3 Ab inh 123.5.
Screening Cc1cc(=O)oc2cc(OCc3ccc(C(=O)OCC(=O)NC4CCS(=O)(=O)C4)cc3)ccc12 (configuration not stated) returned TbMetRS inhib -0.9, Rce1 inh inactive, HCV core dimer 2.9, NadD inh -1.0 and DSG3 Ab inh 70.2*.
For Cc1cc(=O)oc2c3c(cc(OCC(=O)N4CCC(C(=O)O)CC4)c12)OC(C)(C)CC3 the results were TbMetRS inhib -0.3, Rce1 inh active, HCV core dimer 4.5, NadD inh -1.3 and DSG3 Ab inh 100.4.
CCCCNC(=O)CCc1c(C)nc2nc(-c3cc(OC)cc(OC)c3)nn2c1C was read as TbMetRS inhib -0.5, Rce1 inh inactive, HCV core dimer 3.0, NadD inh -1.0 and DSG3 Ab inh -1.6*.
Screening O=c1ccn(CCc2c[nH]c3ccccc23)c2c1CCCC2 returned TbMetRS inhib -0.5, Rce1 inh inactive, HCV core dimer -1.0 and NadD inh -3.6.
CC(=O)Nc1ccc(S(=O)(=O)NNC(=O)c2cc3c4ccccc4n(C)c3s2)cc1 was read as TbMetRS inhib 0.5, Rce1 inh inactive, HCV core dimer 14.3, NadD inh 14.1 and DSG3 Ab inh 105.8.
`Cn1c(=O)oc2cc(S(=O)(=O)N3CCC(C(=O)NCC4COc5ccccc5O4)CC3)ccc21` (configuration not stated) gave TbMetRS inhib -0.2, HCV core dimer -4.4, NadD inh 1.8 and DSG3 Ab inh -14.8*.
O=C(CSc1nc(-c2ccc(Cl)cc2)[nH]c(=O)n1)Nc1cccc(Cl)c1 was read as TbMetRS inhib -0.1, Rce1 inh inactive, HCV core dimer 6.5, NadD inh 12.0 and DSG3 Ab inh 90.4.
For O=C1CCCC(=O)C1C1c2ccccc2CCN1C(=O)CCl (configuration not stated) the results were TbMetRS inhib -0.4, Rce1 inh inactive, HCV core dimer -2.5, NadD inh -4.1 and DSG3 Ab inh 102.5.
For CC(=O)C1=C(O)CC(c2ccccc2)CC1=NCCc1c(C)[nH]c2ccccc12 (configuration not stated) the results were TbMetRS inhib 0.4, Rce1 inh inactive, HCV core dimer 15.0, NadD inh -1.7 and DSG3 Ab inh 102.5.
For O=C1CC(NCc2ccco2)C(=O)N1CCc1ccccc1 (configuration not stated) the results were TbMetRS inhib 0.5, Rce1 inh inactive, HCV core dimer -3.3, NadD inh -1.3 and DSG3 Ab inh 93.2.
`Nc1c(S(=O)(=O)c2ccccc2)c2nc3ccccc3nc2n1C1CC1` gave TbMetRS inhib -0.1, Rce1 inh inactive, HCV core dimer 0.9, NadD inh -8.0 and DSG3 Ab inh 115.0.
`CC(=O)Nc1ccc(-c2csc(NC(=O)c3ccc(C)o3)n2)cc1` gave TbMetRS inhib 0.1, Rce1 inh inactive, HCV core dimer 13.6, NadD inh 3.0 and DSG3 Ab inh 102.0.
CCCCCCc1nc(C(N)=O)c2[nH]c(=O)n(-c3ccccc3F)c2n1 was read as TbMetRS inhib -1.4, Rce1 inh inactive, HCV core dimer 15.3, NadD inh 6.1 and DSG3 Ab inh 62.4*.
Screening Nc1nnc(SCC(=O)c2ccccc2)s1 returned TbMetRS inhib -0.3, Rce1 inh inactive, HCV core dimer 0.8, NadD inh 6.7 and DSG3 Ab inh 105.4.
Cc1cccc(C)c1NC(=O)COC(=O)C1C2CC3OC(=O)C1C3C2 (configuration not stated) was read as TbMetRS inhib -0.1, HCV core dimer 0.2 and NadD inh 5.7.
CCn1c(N2CCN(C(=S)NCC(C)C)CC2)nc2ccccc21 was read as TbMetRS inhib -0.1, Rce1 inh inactive, HCV core dimer -2.5, NadD inh 4.2 and DSG3 Ab inh 98.6.
For CCOC(=O)c1c(-c2ccco2)csc1NC(=O)COC(=O)c1cnccn1 the results were TbMetRS inhib -0.5, Rce1 inh inactive, HCV core dimer 67.2*, NadD inh 20.1 and DSG3 Ab inh 106.6.
CCOC(=O)C(Cc1ccccc1)NC(=O)CCc1c(C)nc2nc(C)nn2c1C (configuration not stated) was read as TbMetRS inhib -0.5, HCV core dimer -5.9, NadD inh 5.4 and DSG3 Ab inh 85.9*.
Screening O=C(N/N=C/c1cc(Cl)cc([N+](=O)[O-])c1O)c1cc(-c2ccccn2)nc2ccccc12 returned TbMetRS inhib 0.6, Rce1 inh inactive, HCV core dimer 11.3, NadD inh 31.7* and DSG3 Ab inh 109.1.
`COc1cccc(Cn2nnc(C(=O)Nc3cc(C)ccc3OC)c2N)c1` gave TbMetRS inhib -0.6, Rce1 inh inactive, HCV core dimer 2.4, NadD inh -5.8 and DSG3 Ab inh -1.1*.
`Cc1nc(Nc2ccccc2O)c2oc3ccccc3c2n1` gave TbMetRS inhib -1.3, Rce1 inh inactive, NadD inh 3.1 and DSG3 Ab inh 80.3*.
Cc1ccc(C)c(C(=O)NCCN(C)C)c1 was read as TbMetRS inhib -0.7, Rce1 inh inactive, HCV core dimer 1.5 and NadD inh -2.5.
Screening Nc1nc(SCC(=O)N2N=C3/C(=C/c4ccco4)CCCC3C2c2ccco2)n[nH]1 (configuration not stated) returned TbMetRS inhib 0.1, Rce1 inh inactive, HCV core dimer 52.2*, NadD inh 25.1 and DSG3 Ab inh 101.8.
For N#C/C(=C(/O)CSc1nnc(Cc2cccs2)n1C1CCCCC1)c1nc2ccccc2[nH]1 the results were TbMetRS inhib 0.6, Rce1 inh inactive, HCV core dimer 63.1*, NadD inh 22.4 and DSG3 Ab inh 113.6.
`CC(OC(=O)c1cc2sccc2n1C)C(=O)NCc1cccs1` (configuration not stated) gave TbMetRS inhib -0.6, Rce1 inh inactive, HCV core dimer 0.8, NadD inh -2.1 and DSG3 Ab inh 96.6.
Screening CCC(=O)N1CCc2cc(S(=O)(=O)N(C)c3ccc(Br)cc3)ccc21 returned TbMetRS inhib -0.9, Rce1 inh inactive, NadD inh 1.7 and DSG3 Ab inh 72.8*.
`COc1ccccc1N1CCN(C(=O)c2cc3c(s2)CCC3)CC1` gave TbMetRS inhib -0.7, Rce1 inh inactive, HCV core dimer 74.2*, NadD inh 6.7 and DSG3 Ab inh 103.9.
